Experimental data reported in PubChem BioAssay.
Active and inactive are the calls of the source.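 Rule for the calls, unless noted: active = GFP response above 150% of the DMSO level; inconclusive = fewer than 70 events counted for a yeast strain; inactive = the rest.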

Columns and labels:
[1] = hit retest on RPL19A-GFP reporter strain – cell-based, S. cerevisiae, flow cytometry, cherry picks, mother/daughter gates, confirmation (AID 2270;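 active = GFP response below 50% of the DMSO control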); settings: 3 h, at 10 µM, stronger effect = lower value, 100 = same GFP as DMSO wells
[2] = yeast TOR pathway reporter LAP4-GFP change – cell-based, cherry picks, flow cytometry, mother/daughter gates, confirmation (AID 2271;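 active = GFP response above 150% of the DMSO control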;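 note: ratio of sample to DMSO plate mean so 100% equals DMSO level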); settings: S. cerevisiae LAP4-GFP strain, 3 h, at 10 µM, stronger effect = higher value, 100 means same as DMSO control
How it was run: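 Measured by: GFP by flow cytometry. Test system: GFP-fusion yeast strain. Input: yeast cells seeded at OD600 of 0.2. Timing: 30 °C, 3 h compound incubation, rotating. Buffer or medium: synthetic complete medium for yeast. Benchmarks: DMSO-only negative wells, rapamycin 400 ng/mL positive wells. Compound: 10 µM single dose.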

[3] = TOR pathway reporter MEP2-GFP, retest of hits – S. cerevisiae, flow cytometry GFP, cherry picks, confirmation (AID 2272;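 active = GFP response above 150% of the DMSO control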;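 note: ratio of well signal to plate DMSO mean so 100% equals DMSO level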); settings: S. cerevisiae MEP2-GFP strain, 3 h, at 10 µM, stronger effect = higher value
[4] = yeast AGP1-GFP fluorescence change, single-dose – cell-based, flow cytometry, S. cerevisiae, cherry picks, confirmation (AID 2273);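 note: median GFP channel fluorescence over the whole cell population gate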; settings: S. cerevisiae AGP1-GFP strain, 3 h, at 10 µM
[5] = TOR pathway CIT2 reporter hit retest – S. cerevisiae, GFP fusion, cherry picks, mother/daughter gates, confirmation (AID 2274); settings: S. cerevisiae CIT2-GFP strain, flow cytometry, 3 h, at 10 µM, stronger effect = higher value
[6] = measured here: daughter cell gate
[7] = measured here: mother cell gate
[8] = measured here: daughter cell gate response
[9] = measured here: mother cell gate response

Structure (SMILES)	GFP response vs DMSO [1]	GFP response vs DMSO [1, 6] [%]	GFP response vs DMSO [1, 7] [%]	GFP response relative to DMSO [2]	GFP response relative to DMSO [2, 8] [%]	GFP response relative to DMSO [2, 9] [%]	GFP response vs DMSO [3]	GFP response, % of DMSO [4]	GFP response, % of DMSO [5]	GFP response, % of DMSO [5, 6] [%]	GFP response, % of DMSO [5, 7] [%]
Cc1ccccc1C(=O)Nc1ccccc1	96.4% (inactive)	94.9	97.4	96.7% (inactive)	97.6	97.2	96.2% (inactive)	100% (inactive)	101% (inactive)	103	102
COc1ccc(Cc2nnc(NC(=O)c3ccccc3F)s2)cc1	97.6% (inactive)	96.4	98.5	101% (inactive)	105	101	100% (inactive)	98.3% (inactive)	100% (inactive)	99.7	97.7
FC(F)(F)c1cc(-c2cccs2)nc2cc(-c3cccs3)nn12	103% (inactive)	102	102	97% (inactive)	97.5	97.3	103% (inactive)	95.1% (inactive)	93% (inactive)	92	94.4
O=[N+]([O-])c1ccc(Sc2nc3ccccc3o2)c([N+](=O)[O-])c1	93.5% (inactive)	93.4	92	157% (active)	151	158	114% (inactive)	96% (inactive)	108% (inactive)	109	100
O=C(OCC(=O)N1CCN(C(=O)c2ccco2)CC1)c1cc(-c2cccc(Br)c2)nc2ccccc12	80.3% (inactive)	75.5	76.9	139% (inactive)	117	144	125% (inactive)	127% (inactive)	128% (inactive)	114	125
O=C(CCc1ccc(S(=O)(=O)N2CCOCC2)cc1)Oc1ccccc1	99.6% (inactive)	101	99.2	111% (inactive)	112	109	123% (inactive)	97.2% (inactive)	110% (inactive)	110	109
Cc1cc(-c2csc3nc[nH]c(=S)c23)cc(C)c1C	96.3% (inactive)	98.1	95	112% (inactive)	114	109	127% (inactive)	118% (inactive)	106% (inactive)	110	104
O=C1c2cccc3cccc(c23)C(=O)N1c1nncs1	103% (inactive)	102	103	91.4% (inactive)	94.1	92.1	102% (inactive)	99.8% (inactive)	96.5% (inactive)	94.8	99.8
COc1cc(C(=O)ON=C2C3CC4CC(C3)CC2C4)cc(OC)c1OC	97.4% (inactive)	97.6	95.6	108% (inactive)	102	111	107% (inactive)	61.1% (inactive)	145% (inactive)	136	147
CCCN(CCC)S(=O)(=O)c1ccc(C(=O)Nc2nnc(-c3cc(OC)cc(OC)c3)o2)cc1	98.2% (inactive)	99.4	99	91.5% (inactive)	91.2	91.9	102% (inactive)	93.9% (inactive)	101% (inactive)	101	101
N#Cc1ccccc1Cn1cc(/C=C/[N+](=O)[O-])c2ccccc21	96.3% (inactive)	98.3	95.1	132% (inactive)	129	134	98.8% (inactive)	104% (inactive)	97.2% (inactive)	100	91.8
CN1Cc2sc(NC(=S)NC(=O)c3ccccc3)c(C#N)c2CC1(C)C	99.5% (inactive)	99.8	100	109% (inactive)	104	111	133% (inactive)	106% (inactive)	109% (inactive)	109	110
Cc1nn(Cc2c(Cl)cccc2Cl)c(C)c1NC(=O)c1sc2ccccc2c1Cl	94.8% (inactive)	95.7	95.8	95.3% (inactive)	93.6	98.5	99.5% (inactive)	108% (inactive)	104% (inactive)	100	106
CCOC(=O)C(CC)Sc1ncnc2c1nnn2-c1ccc(F)cc1 (centres undefined)	94.8% (inactive)	95.1	95.8	101% (inactive)	101	99.3	96.2% (inactive)	94.8% (inactive)	96.9% (inactive)	97.2	97.3
Cc1[nH]c2ccccc2c1C(=O)C(C)OC(=O)C1CCC1 (centres undefined)	98.2% (inactive)	98.1	97.8	100% (inactive)	101	100	110% (inactive)	105% (inactive)	106% (inactive)	103	106
O=C1Nc2ccc(Br)cc2/C1=C/C(=O)c1ccc2c(c1)OCO2	101% (inactive)	99.4	98.9	125% (inactive)	117	130	105% (inactive)	94.5% (inactive)	101% (inactive)	101	96.1
CCCCN(CC)S(=O)(=O)c1ccc(C(=O)Nc2nnc(COC)o2)cc1	96.6% (inactive)	96.7	98.1	100% (inactive)	99.3	99.5	97.5% (inactive)	103% (inactive)	102% (inactive)	100	101

Structure (SMILES)	GFP response vs DMSO [1]	GFP response vs DMSO [1, 6] [%]	GFP response vs DMSO [1, 7] [%]	GFP response relative to DMSO [2]	GFP response relative to DMSO [2, 8] [%]	GFP response relative to DMSO [2, 9] [%]	GFP response vs DMSO [3]	GFP response, % of DMSO [4]	GFP response, % of DMSO [5]	GFP response, % of DMSO [5, 6] [%]	GFP response, % of DMSO [5, 7] [%]
COc1cc(NC(=O)c2cccc(C)c2)ccc1NC(=O)c1cc2ccccc2o1	102% (inactive)	103	102	103% (inactive)	102	103	99% (inactive)	104% (inactive)	103% (inactive)	106	103
Cc1ccc(C)c(NC(=O)c2ccccc2O)c1	98.5% (inactive)	97	97.8	108% (inactive)	99	112	101% (inactive)	97.3% (inactive)	93.1% (inactive)	95.8	96
Cc1ccc(/C=C/C(=O)NC2CCCCCCC2)o1	98.8% (inactive)	99.4	98.2	125% (inactive)	120	130	102% (inactive)	90.8% (inactive)	101% (inactive)	105	97.3
Cc1c(O)ccc(C(=O)CN2CCN(c3ccc(F)cc3)CC2)c1O	98% (inactive)	97.3	96.7	101% (inactive)	99	101	106% (inactive)	101% (inactive)	101% (inactive)	99.3	102
COc1cccc(C(=O)/C=C/c2ccc(SC)cc2)c1	98.6% (inactive)	98.1	98.5	103% (inactive)	104	103	100% (inactive)	101% (inactive)	99.7% (inactive)	99.1	99.7
COC(=O)c1cc(NC(=O)c2c(Cl)nc3sccn23)cc(C(=O)OC)c1	97% (inactive)	98.6	96.9	92.8% (inactive)	92.8	92.9	102% (inactive)	90% (inactive)	99.7% (inactive)	101	99.7
Oc1ccc(-c2nc3ccccn3c2NCc2ccco2)cc1	96.8% (inactive)	98.4	97.1	101% (inactive)	99.2	99.3	102% (inactive)	96.2% (inactive)	103% (inactive)	105	101
O=C1CC(SCCO)C(=O)N1c1ccc(Oc2ccccc2)cc1 (centres undefined)	99.7% (inactive)	98.7	101	103% (inactive)	105	104	104% (inactive)	103% (inactive)	104% (inactive)	101	106
Cc1nnc(NC(=O)c2nc(S(=O)(=O)Cc3ccccc3)ncc2Cl)s1	95.1% (inactive)	96.7	93.7	96.5% (inactive)	99	98.4	99.3% (inactive)	103% (inactive)	104% (inactive)	103	104
COc1cc(-c2nc3ccccn3c2NCC2CCCO2)ccc1O (centres undefined)	102% (inactive)	106	102	93% (inactive)	95	88.7	106% (inactive)	103% (inactive)	106% (inactive)	108	104
COC(=O)Nc1ccc2c(c1)N(C(=O)CCN1CCN3CCCC3C1)c1ccccc1CC2 (centres undefined)	102% (inactive)	101	102	96.2% (inactive)	97.2	99.3	104% (inactive)	106% (inactive)	104% (inactive)	99.7	105
Clc1ccc(-c2nnnn2-c2ccc(Cl)cc2)cc1	101% (inactive)	102	100	97.7% (inactive)	102	96.4	99.3% (inactive)	95.9% (inactive)	100% (inactive)	101	99.3
COc1cccc(-c2noc(-c3cccnc3)n2)c1	97.2% (inactive)	97.1	96.3	102% (inactive)	102	100	101% (inactive)	97.3% (inactive)	103% (inactive)	105	102
O=C(c1cccc(COCC(F)(F)C(F)F)c1)N1CCN(c2ccccc2)CC1	101% (inactive)	101	102	100% (inactive)	97.9	97.5	104% (inactive)	102% (inactive)	97.8% (inactive)	96.4	98
Cc1cc(NCCCN2CCOCC2)n2nc(C)c(-c3ccc(F)cc3)c2n1	95.3% (inactive)	95.9	95.6	104% (inactive)	97.5	105	103% (inactive)	101% (inactive)	97.2% (inactive)	95.8	99.3
CCCn1c(=O)c(C(=O)Nc2ccccc2C(=O)OC)c(O)c2ccccc21	101% (inactive)	99	103	92.6% (inactive)	94.1	95.2	97.8% (inactive)	103% (inactive)	93.9% (inactive)	94.8	93.4
O=C(N/N=C/c1ccccc1Cl)c1ccc(F)cc1	98.2% (inactive)	98.1	97.2	111% (inactive)	104	112	96.8% (inactive)	102% (inactive)	105% (inactive)	103	103
